≈ marks a conversion by molar mass, not a printed value.
Legend:
Assay type in all cases: functional
Candida albicans [1] = assay: Ratio of itraconazole MIC80 to compound MIC80 for Candida albicans SC5314
Candida albicans [2] = assay: Ratio of voriconazole MIC80 to compound MIC80 for Candida albicans SC5314
Nannizzia gypsea = assay: Antimicrobial activity against Microsporum gypseum by broth microdilution method
Aspergillus fumigatus = assay: Antimicrobial activity against Aspergillus fumigatus by broth microdilution method
Trichophyton rubrum = assay: Antimicrobial activity against Trichophyton rubrum by broth microdilution method
Candida albicans [3] = assay: Antimicrobial activity against Candida albicans Y0109 after 24 hrs by broth microdilution method; conditions: Y0109, 24 h
Outline: (§1)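 Broth microdilution in 96-well plates following NCCLS methods. Compounds were dissolved in DMSO, serially diluted in growth medium, inoculated and incubated at 35°C. MIC read at 24 h for Candida albicans and at 72 h for Cryptococcus neoformans. MIC80 is the first well with about 80% less growth than the drug-free well. Values are means of three replicate tests.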

Candida parapsilosis = assay: Antimicrobial activity against Candida parapsilosis by broth microdilution method; conditions: Lodderomyces parapsilosis
Candida albicans [4] = assay: Antimicrobial activity against Candida albicans SC5314 after 24 hrs by broth microdilution method; conditions: SC5314, 24 h; outline: as §1
Nakaseomyces glabratus [5] = assay: Antimicrobial activity against Candida glabrata by broth microdilution method
Cryptococcus neoformans = assay: Antimicrobial activity against Cryptococcus neoformans after 72 hrs by broth microdilution method; outline: as §1
Nakaseomyces glabratus [6] = assay: Ratio of ketoconazole MIC80 to compound MIC80 for Candida glabrata
Nakaseomyces glabratus [7] = assay: Ratio of itraconazole MIC80 to compound MIC80 for Candida glabrata
Nakaseomyces glabratus [8] = assay: Ratio of voriconazole MIC80 to compound MIC80 for Candida glabrata
Nakaseomyces glabratus [9] = assay: Ratio of fluconazole MIC80 to compound MIC80 for Candida glabrata

| Compound | Ratio (Candida albicans [1]) | Ratio (Candida albicans [2]) | MIC80 (Nannizzia gypsea) [µg/mL] | MIC80 (Aspergillus fumigatus) [µg/mL] | MIC80 (Trichophyton rubrum) [µg/mL] | MIC80 (Candida albicans [3]) [µg/mL] | MIC80 (Candida parapsilosis) [µg/mL] | MIC80 (Candida albicans [4]) [µg/mL] | MIC80 (Nakaseomyces glabratus [5]) [µg/mL] | MIC80 (Cryptococcus neoformans) [µg/mL] | Ratio (Nakaseomyces glabratus [6]) | Ratio (Nakaseomyces glabratus [7]) | Ratio (Nakaseomyces glabratus [8]) | Ratio (Nakaseomyces glabratus [9]) |
| --- | --- | --- | --- | --- | --- | --- | --- | --- | --- | --- | --- | --- | --- | --- |
| OC(CN1CCN(CCCSc2nnc(-c3cccc(Cl)c3)o2)CC1)(Cn1cncn1)c1ccc(F)cc1F (stereo unspecified) | 64 | 16 | 1 (≈ 1.74 µM) | > 64 | 0.0625 (≈ 0.108 µM) | 0.0039 (≈ 0.00677 µM) | 0.25 (≈ 0.434 µM) | 0.0039 (≈ 0.00677 µM) | 0.25 (≈ 0.434 µM) | 0.0625 (≈ 0.108 µM) |  |  |  |  |
| OC(CN1CCN(CCCSc2nnc(-c3ccc(Cl)cc3)o2)CC1)(Cn1cncn1)c1ccc(F)cc1F (stereo unspecified) |  | 16 | 4 (≈ 6.94 µM) | > 64 | 0.25 (≈ 0.434 µM) | 0.0625 (≈ 0.108 µM) | 0.0625 (≈ 0.108 µM) | 0.0039 (≈ 0.00677 µM) | 0.0625 (≈ 0.108 µM) | 0.0625 (≈ 0.108 µM) |  |  |  |  |
| OC(CN1CCN(CCCSc2nnc(-c3ccccc3Br)o2)CC1)(Cn1cncn1)c1ccc(F)cc1F (stereo unspecified) |  |  | 0.25 (≈ 0.403 µM) | > 64 | 0.25 (≈ 0.403 µM) | 0.0625 (≈ 0.101 µM) | 0.0625 (≈ 0.101 µM) | 0.0156 (≈ 0.0251 µM) | 0.0625 (≈ 0.101 µM) | 0.0625 (≈ 0.101 µM) |  |  |  |  |
| OC(CN1CCN(CCCSc2nnc(-c3cccc(Br)c3)o2)CC1)(Cn1cncn1)c1ccc(F)cc1F (stereo unspecified) |  |  | 1 (≈ 1.61 µM) | > 64 | 0.25 (≈ 0.403 µM) | 0.0625 (≈ 0.101 µM) | 0.25 (≈ 0.403 µM) | 0.0625 (≈ 0.101 µM) | 0.0039 (≈ 0.00629 µM) | 0.25 (≈ 0.403 µM) | 2051 | 32 | 16 | 256 |
| OC(CN1CCN(CCCSc2nnc(-c3ccc(Br)cc3)o2)CC1)(Cn1cncn1)c1ccc(F)cc1F (stereo unspecified) |  |  | 0.25 (≈ 0.403 µM) | > 64 | 0.25 (≈ 0.403 µM) | 0.0625 (≈ 0.101 µM) | 0.0625 (≈ 0.101 µM) | 0.0625 (≈ 0.101 µM) | 0.0156 (≈ 0.0251 µM) | 0.25 (≈ 0.403 µM) |  |  |  |  |
| Cc1ccccc1-c1nnc(SCCCN2CCN(CC(O)(Cn3cncn3)c3ccc(F)cc3F)CC2)o1 (stereo unspecified) |  |  | 0.25 (≈ 0.45 µM) | > 64 | 0.25 (≈ 0.45 µM) | 0.25 (≈ 0.45 µM) | 0.125 (≈ 0.225 µM) | 0.25 (≈ 0.45 µM) | 0.125 (≈ 0.225 µM) | 0.125 (≈ 0.225 µM) |  |  |  |  |
| Cc1cccc(-c2nnc(SCCCN3CCN(CC(O)(Cn4cncn4)c4ccc(F)cc4F)CC3)o2)c1 (stereo unspecified) |  |  | 1 (≈ 1.8 µM) | > 64 | 1 (≈ 1.8 µM) | 0.25 (≈ 0.45 µM) | 4 (≈ 7.2 µM) | 0.125 (≈ 0.225 µM) | 1 (≈ 1.8 µM) | 1 (≈ 1.8 µM) |  |  |  |  |
| Cc1ccc(-c2nnc(SCCCN3CCN(CC(O)(Cn4cncn4)c4ccc(F)cc4F)CC3)o2)cc1 (stereo unspecified) |  |  | 1 (≈ 1.8 µM) | > 64 | 1 (≈ 1.8 µM) | 0.125 (≈ 0.225 µM) | 0.025 (≈ 0.045 µM) | 0.25 (≈ 0.45 µM) | 0.25 (≈ 0.45 µM) | 1 (≈ 1.8 µM) |  |  |  |  |
| COc1ccccc1-c1nnc(SCCCN2CCN(CC(O)(Cn3cncn3)c3ccc(F)cc3F)CC2)o1 (stereo unspecified) |  |  | 16 (≈ 28 µM) | > 64 | 0.25 (≈ 0.437 µM) | 0.125 (≈ 0.219 µM) | 16 (≈ 28 µM) | 0.25 (≈ 0.437 µM) | 1 (≈ 1.75 µM) | 4 (≈ 7 µM) |  |  |  |  |
| COc1cccc(-c2nnc(SCCCN3CCN(CC(O)(Cn4cncn4)c4ccc(F)cc4F)CC3)o2)c1 (stereo unspecified) |  |  | 0.25 (≈ 0.437 µM) | > 64 | 0.0625 (≈ 0.109 µM) | 0.25 (≈ 0.437 µM) | 0.25 (≈ 0.437 µM) | 0.25 (≈ 0.437 µM) | 0.25 (≈ 0.437 µM) | 0.25 (≈ 0.437 µM) |  |  |  |  |
| COc1ccc(-c2nnc(SCCCN3CCN(CC(O)(Cn4cncn4)c4ccc(F)cc4F)CC3)o2)cc1 (stereo unspecified) |  |  | 0.25 (≈ 0.437 µM) | > 64 | 0.25 (≈ 0.437 µM) | 0.25 (≈ 0.437 µM) | 0.25 (≈ 0.437 µM) | 0.25 (≈ 0.437 µM) | 0.25 (≈ 0.437 µM) | 0.25 (≈ 0.437 µM) |  |  |  |  |
| O=[N+]([O-])c1ccccc1-c1nnc(SCCCN2CCN(CC(O)(Cn3cncn3)c3ccc(F)cc3F)CC2)o1 (stereo unspecified) |  |  | 0.25 (≈ 0.426 µM) | > 64 | 0.25 (≈ 0.426 µM) | 0.25 (≈ 0.426 µM) | 0.125 (≈ 0.213 µM) | 0.125 (≈ 0.213 µM) | 0.25 (≈ 0.426 µM) | 0.125 (≈ 0.213 µM) |  |  |  |  |
| O=[N+]([O-])c1ccc(-c2nnc(SCCCN3CCN(CC(O)(Cn4cncn4)c4ccc(F)cc4F)CC3)o2)cc1 (stereo unspecified) |  |  | 1 (≈ 1.7 µM) | > 64 | 1 (≈ 1.7 µM) | 0.125 (≈ 0.213 µM) | 0.125 (≈ 0.213 µM) | 0.25 (≈ 0.426 µM) | 0.125 (≈ 0.213 µM) | 0.25 (≈ 0.426 µM) |  |  |  |  |
| N#Cc1ccccc1-c1nnc(SCCCN2CCN(CC(O)(Cn3cncn3)c3ccc(F)cc3F)CC2)o1 (stereo unspecified) |  |  | 1 (≈ 1.76 µM) | > 64 | 0.25 (≈ 0.441 µM) | 0.125 (≈ 0.221 µM) | 0.25 (≈ 0.441 µM) | 0.125 (≈ 0.221 µM) | 0.125 (≈ 0.221 µM) | 0.25 (≈ 0.441 µM) |  |  |  |  |
| N#Cc1cccc(-c2nnc(SCCCN3CCN(CC(O)(Cn4cncn4)c4ccc(F)cc4F)CC3)o2)c1 (stereo unspecified) |  |  | 1 (≈ 1.76 µM) | > 64 | 0.25 (≈ 0.441 µM) | 0.125 (≈ 0.221 µM) | 0.25 (≈ 0.441 µM) | 0.125 (≈ 0.221 µM) | 0.25 (≈ 0.441 µM) | 0.25 (≈ 0.441 µM) |  |  |  |  |
| OC(CN1CCNCC1)(Cn1cncn1)c1ccc(F)cc1F (stereo unspecified) |  |  | 16 (≈ 49.5 µM) | > 64 | 1 (≈ 3.09 µM) | 1 (≈ 3.09 µM) | 2 (≈ 6.19 µM) | 0.5 (≈ 1.55 µM) | 0.25 (≈ 0.773 µM) | 4 (≈ 12.4 µM) |  |  |  |  |
| OC(CN1CCN(CCCSc2nnc(-c3ccccc3)o2)CC1)(Cn1cncn1)c1ccc(F)cc1F (stereo unspecified) |  |  | 1 (≈ 1.85 µM) | > 64 | 0.25 (≈ 0.462 µM) | 0.0156 (≈ 0.0288 µM) | 0.0625 (≈ 0.115 µM) | 0.0156 (≈ 0.0288 µM) | 0.0625 (≈ 0.115 µM) | 0.0625 (≈ 0.115 µM) |  |  |  |  |
| OC(CN1CCN(CCCSc2nnc(-c3ccccc3F)o2)CC1)(Cn1cncn1)c1ccc(F)cc1F (stereo unspecified) |  |  | 1 (≈ 1.79 µM) | > 64 | 0.0625 (≈ 0.112 µM) | 0.0156 (≈ 0.0279 µM) | 0.25 (≈ 0.447 µM) | 0.0625 (≈ 0.112 µM) | 0.0625 (≈ 0.112 µM) | 0.0625 (≈ 0.112 µM) |  |  |  |  |
| OC(CN1CCN(CCCSc2nnc(-c3cccc(F)c3)o2)CC1)(Cn1cncn1)c1ccc(F)cc1F (stereo unspecified) | 64 | 16 | 1 (≈ 1.79 µM) | > 64 | 0.0625 (≈ 0.112 µM) | 0.0625 (≈ 0.112 µM) | 0.25 (≈ 0.447 µM) | 0.0039 (≈ 0.00697 µM) | 0.0625 (≈ 0.112 µM) | 0.0625 (≈ 0.112 µM) |  |  |  |  |
| OC(CN1CCN(CCCSc2nnc(-c3ccc(F)cc3)o2)CC1)(Cn1cncn1)c1ccc(F)cc1F (stereo unspecified) |  |  | 4 (≈ 7.15 µM) | > 64 | 0.0625 (≈ 0.112 µM) | 0.25 (≈ 0.447 µM) | 0.25 (≈ 0.447 µM) | 0.0156 (≈ 0.0279 µM) | 0.25 (≈ 0.447 µM) | 0.25 (≈ 0.447 µM) |  |  |  |  |
| OC(CN1CCN(CCCSc2nnc(-c3ccccc3Cl)o2)CC1)(Cn1cncn1)c1ccc(F)cc1F (stereo unspecified) | 64 | 16 | 4 (≈ 6.94 µM) | > 64 | 0.25 (≈ 0.434 µM) | 0.0039 (≈ 0.00677 µM) | 0.25 (≈ 0.434 µM) | 0.0039 (≈ 0.00677 µM) | 0.25 (≈ 0.434 µM) | 0.25 (≈ 0.434 µM) |  |  |  |  |
| OC(Cn1cncn1)(Cn1cncn1)c1ccc(F)cc1F [FLUCONAZOLE] |  |  | 8 (≈ 26.1 µM) | 8 (≈ 26.1 µM) | > 64 | 0.5 (≈ 1.63 µM) | 1 (≈ 3.27 µM) | 0.5 (≈ 1.63 µM) | 1 (≈ 3.27 µM) | 1 (≈ 3.27 µM) |  |  |  |  |
| CCC(C)n1ncn(-c2ccc(N3CCN(c4ccc(OCC5COC(Cn6cncn6)(c6ccc(Cl)cc6Cl)O5)cc4)CC3)cc2)c1=O (stereo unspecified) [ITRACONAZOLE] |  |  | 1 (≈ 1.42 µM) | 1 (≈ 1.42 µM) | 0.5 (≈ 0.709 µM) | 0.25 (≈ 0.354 µM) | 0.125 (≈ 0.177 µM) | 0.25 (≈ 0.354 µM) | 0.125 (≈ 0.177 µM) | 0.125 (≈ 0.177 µM) |  |  |  |  |
| CC(=O)N1CCN(c2ccc(OCC3COC(Cn4ccnc4)(c4ccc(Cl)cc4Cl)O3)cc2)CC1 (stereo unspecified) [KETOCONAZOLE] |  |  | 2 (≈ 3.76 µM) | 2 (≈ 3.76 µM) | 8 (≈ 15.1 µM) | 8 (≈ 15.1 µM) | 8 (≈ 15.1 µM) | 4 (≈ 7.53 µM) | 8 (≈ 15.1 µM) | 4 (≈ 7.53 µM) |  |  |  |  |
| C[C@@H](c1ncncc1F)[C@](O)(Cn1cncn1)c1ccc(F)cc1F [VORICONAZOLE] |  |  | 0.125 (≈ 0.358 µM) | 0.0625 (≈ 0.179 µM) | 0.25 (≈ 0.716 µM) | 0.0625 (≈ 0.179 µM) | 0.0625 (≈ 0.179 µM) | 0.0625 (≈ 0.179 µM) | 0.0625 (≈ 0.179 µM) | 0.0156 (≈ 0.0447 µM) |  |  |  |  |

Reference: ChEMBL document CHEMBL3098071, “Synthesis and evaluation of novel azoles as potent antifungal agents” (2014)
